Test results from ChEMBL document CHEMBL1122838, “GABA agonists. Resolution, absolute stereochemistry, and enantioselectivity of (S)-(+)- and (R)-(-)-dihydromuscimol” (J Med Chem, 1985).
Active and inactive are the calls of the source. The calls are words filed in the database; no cut-off is given here.

Columns and labels:
Felis catus [1] = experiment: BMC-sensitive inhibitory effect on cat spinal neurons relative to that of GABA was expressed in vivo as relative potency; Less activity; assay type: functional, organism-based
[2] = target: Gamma-aminobutyric acid receptor subunit gamma-1 (Rattus norvegicus, UniProt P23574); experiment: In vitro inhibition of [3H]GABA binding to Gamma-aminobutyric acid receptor of rat brain synaptic membranes; assay type: cell membranes, Membrane
[3] = target: GABA-A receptor; anion channel; experiment: In vitro inhibition of [3H]P4S binding to Gamma-aminobutyric acid receptor of rat brain synaptic membranes; assay type: cell membranes, Membrane
[4] = target: GABA-A receptor; anion channel; experiment: In vitro inhibition of [3H]THIP binding to Gamma-aminobutyric acid receptor in rat brain synaptic membranes; assay type: cell membranes, Membrane
Summary of the method: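 Radioligand 0.005 μM [3H]THIP; rat cortical synaptic membranes (0.8–1.2 mg protein) in 0.05 M Tris-citrate pH 7.1, triplicate, 15 min at 4 °C, analogue up to 100 μM. IC50 derived from displacement; three experiments averaged per concentration.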

GABA transporter [5] = target: T1, GABA transporter (Rattus norvegicus, UniProt P31647+P23978+P31646+P48056); assay type: functional, cell membranes, Brain, Membrane
Felis catus [6] = experiment: In vivo BMC-sensitive inhibitory effect on cat spinal neurons relative to that of GABA; Equal activity; assay type: functional, organism-based
GABA transporter [7] = target: T1, GABA transporter; experiment: In vitro inhibition of GABA uptake in rat brain synaptosomes
Felis catus [8] = experiment: BMC-sensitive inhibitory effect on cat spinal neurons relative to that of GABA was expressed in vivo as relative potency; Greater activity; assay type: functional, organism-based
[9] = target: GABA-A receptor; anion channel; experiment: In vitro inhibition of [3H]GABA binding to rat brain synaptic membranes; assay type: cell membranes, Membrane
Summary of the method: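 Rat cerebral cortex synaptic membranes (0.8–1.2 mg protein) incubated in triplicate 15 min at 4 °C in 0.05 M Tris-citrate pH 7.1 with 0.005 μM [3H]GABA and analogue (up to 100 μM). Displacement used to derive IC50; each concentration mean of three experiments.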

Chain of Gamma-aminobutyric acid receptor subunit gamma-1 (P23574 whole entry): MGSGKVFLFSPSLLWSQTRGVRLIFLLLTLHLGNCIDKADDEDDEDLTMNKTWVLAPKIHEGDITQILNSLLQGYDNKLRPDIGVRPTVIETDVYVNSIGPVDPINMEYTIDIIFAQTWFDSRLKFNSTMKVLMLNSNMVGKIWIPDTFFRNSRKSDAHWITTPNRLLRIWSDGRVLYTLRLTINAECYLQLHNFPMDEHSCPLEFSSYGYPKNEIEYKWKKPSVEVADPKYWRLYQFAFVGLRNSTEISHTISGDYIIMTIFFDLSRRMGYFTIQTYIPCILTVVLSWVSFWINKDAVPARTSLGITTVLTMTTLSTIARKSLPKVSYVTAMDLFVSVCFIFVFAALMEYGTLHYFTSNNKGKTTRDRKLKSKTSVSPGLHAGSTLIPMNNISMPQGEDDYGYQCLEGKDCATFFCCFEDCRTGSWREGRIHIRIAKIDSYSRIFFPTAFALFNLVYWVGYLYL

| Structure (SMILES) | Relative potency (Felis catus [1]) | IC50 [2] [nM] | IC50 [3] [nM] | IC50 [4] [nM] | IC50 (GABA transporter [5]) [nM] | Relative potency (Felis catus [6]) | IC50 (GABA transporter [7]) [nM] | Relative potency (Felis catus [8]) | IC50 [9] [nM] |
| --- | --- | --- | --- | --- | --- | --- | --- | --- | --- |
| NC[C@@H](O)CC(=O)O | Partially active | 400 | 900 | 200 | 29000 | – | – | – | – |
| NC[C@H]1CC(=O)NO1 | – | – | – | – | – | Active | 70000 | – | – |
| NCC1CC(=O)NO1 (racemic) | – | – | 18 | 5 | 130000 | – | – | Active | 8 |
| NCc1cc(O)no1 [MUSCIMOL] | – | – | – | – | 320000 | – | – | Active | – |
| NC[C@H]1CC(O)=NO1 | – | 250 | 540 | 140 | – | – | – | – | – |
| NC[C@@H]1CC(=O)NO1 | – | 4 | 8 | 3 | > 500000 | – | – | Active | – |
| NCc1cc(=O)[nH]o1 [MUSCIMOL] | – | 6 | 6 | 5 | – | – | – | – | – |
| NC[C@H](O)CC(=O)O | Partially active | – | 1900 | 300 | – | – | 67000 | – | 1000 |
